# How the values were obtained:
# Candida albicans = experiment: Antimicrobial activity against Candida albicans at 300 ug/disc; type: functional; conditions: read-out: IZ
# How it was run: (§1)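 Disc diffusion on agar plates inoculated with a standardized microbial suspension, with paper discs carrying known compound amounts. DMSO-only discs served as negative controls, and chloramphenicol, rifampicin (bacteria) or nistatin (fungi) as references. The read-out is the mean inhibition zone diameter in mm. Each run was done three times and repeated if results differed.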
# Toxoplasma gondii [1] = experiment: Antiparasitic activity against Toxoplasma gondii infected african green monkey Vero cells at 5 mM assessed as infected cells; type: functional
# How it was run: (§2)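 Vero cells were infected with RH-strain tachyzoites (5:1 parasite:cell) for 1 h, washed with PBS, and grown 24 h at 37 °C in medium 199 with 5% FCS. Compound was then added for 24 h. Cells were fixed with Bouin's, stained with Giemsa, and at least 400 cells were counted by light microscopy for the percentage infected. Hydroxyurea and sulfadiazine served as references.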
# Candida [2] = experiment: Antimicrobial activity against Candida sp. IMUR720 at 300 ug/disc; type: functional; conditions: read-out: IZ; how it was run: as §1
# Toxoplasma gondii [3] = experiment: Antiparasitic activity against Toxoplasma gondii infected african green monkey Vero cells at 20 mM assessed as infected cells; type: functional; how it was run: as §2
# Toxoplasma gondii [4] = experiment: Antiparasitic activity against Toxoplasma gondii infected african green monkey Vero cells at 2 mM assessed as infected cells; type: functional; how it was run: as §2
# Toxoplasma gondii [5] = experiment: Antiparasitic activity against Toxoplasma gondii infected african green monkey Vero cells at 0.1 mM assessed as infected cells; type: functional; how it was run: as §2
# Escherichia coli = experiment: Antimicrobial activity against Escherichia coli at 300 ug/disc; type: functional; conditions: read-out: IZ; how it was run: as §1
# Micrococcus luteus = experiment: Antimicrobial activity against Micrococcus luteus at 300 ug/disc; type: functional; conditions: read-out: IZ; how it was run: as §1
# Toxoplasma gondii [6] = experiment: Inhibition of Toxoplasma gondii infected in african green monkey Vero cells; type: functional, organism-based
# How it was run: (§3)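 Infected Vero cultures were exposed to compound at 0.01–30 mM for 24 h, in triplicate per assay. IC50 for infected cells and intracellular parasites was derived by non-linear regression, using trypan blue exclusion.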
# Staphylococcus aureus = experiment: Antimicrobial activity against Staphylococcus aureus at 300 ug/disc; type: functional; conditions: read-out: IZ; how it was run: as §1
# Toxoplasma gondii [7] = experiment: Inhibition of intracellular parasite Toxoplasma gondii; type: functional, organism-based; how it was run: as §3
# Klebsiella pneumoniae = experiment: Antimicrobial activity against Klebsiella pneumoniae at 300 ug/disc; type: functional; conditions: read-out: IZ; how it was run: as §1
# Bacillus subtilis = experiment: Antimicrobial activity against Bacillus subtilis at 300 ug/disc; type: functional; conditions: read-out: IZ; how it was run: as §1
# Enterococcus faecalis = experiment: Antimicrobial activity against Streptococcus faecalis at 300 ug/disc; type: functional; conditions: read-out: IZ; how it was run: as §1
# Vero = experiment: Inhibition of uninfected african green monkey Vero cells; type: cell-based; conditions: Chlorocebus sabaeus
# Toxoplasma gondii [8] = experiment: Antiparasitic activity against Toxoplasma gondii infected african green monkey Vero cells at 8 mM assessed as infected cells; type: functional; how it was run: as §2
# Candida [9] = experiment: Antimicrobial activity against Candida sp. IMUR1224 at 300 ug/disc; type: functional; conditions: read-out: IZ; how it was run: as §1
# Saccharomyces cerevisiae = experiment: Antimicrobial activity against Saccharomyces cerevisiae at 300 ug/disc; type: functional; conditions: read-out: IZ; how it was run: as §1
# [10] = system: Mycolicibacterium smegmatis; experiment: Antimicrobial activity against Mycobacterium smegmatis at 300 ug/disc; type: functional; conditions: read-out: IZ; how it was run: as §1
# Candida [11] = experiment: Antimicrobial activity against Candida sp. IMUR4249 at 300 ug/disc; type: functional; conditions: read-out: IZ; how it was run: as §1
# [12] = system: Mycobacterium tuberculosis; experiment: Antimicrobial activity against Mycobacterium tuberculosis at 300 ug/disc; type: functional; conditions: read-out: IZ
# How it was run: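 Agar disc diffusion: paper discs loaded with compound placed on agar plates seeded with a standardised microbial suspension. DMSO-only discs served as negative control. Chloramphenicol and rifampicin (bacteria) or nistatin (fungi) gave reference zones. Read-out was mean zone of inhibition diameter (mm). Each experiment was run three times and repeated if results differed.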
# Mycolicibacterium phlei = experiment: Antimicrobial activity against Mycobacterium phlei at 300 ug/disc; type: functional; conditions: read-out: IZ; how it was run: as §1
# Candida [13] = experiment: Antimicrobial activity against Candida sp. IMUR4249; type: functional
# How it was run: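 Tube dilution MIC, run on compounds with a disc-diffusion zone of at least 18 mm. The DMSO stock (1 mg/mL) was serially diluted to 10–220 µg/mL final in medium, and strains were inoculated at 10^8/mL. Media were tryptic soy or nutrient agar for bacteria and Sabouraud liquid for fungi, incubated 24–48 h at 37 °C (bacteria) or 30 °C (fungi). MIC is the lowest concentration giving clear tubes.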
SMILES,zone of inhibition at 300 µg/disc (Candida albicans) [mm],Activity (Toxoplasma gondii [1]) [%],zone of inhibition at 300 µg/disc (Candida [2]) [mm],Activity (Toxoplasma gondii [3]) [%],Activity (Toxoplasma gondii [4]) [%],Activity (Toxoplasma gondii [5]) [%],zone of inhibition at 300 µg/disc (Escherichia coli) [mm],zone of inhibition at 300 µg/disc (Micrococcus luteus) [mm],IC50 (Toxoplasma gondii [6]) [µM],zone of inhibition at 300 µg/disc (Staphylococcus aureus) [mm],IC50 (Toxoplasma gondii [7]) [µM],zone of inhibition at 300 µg/disc (Klebsiella pneumoniae) [mm],zone of inhibition at 300 µg/disc (Bacillus subtilis) [mm],zone of inhibition at 300 µg/disc (Enterococcus faecalis) [mm],IC50 (Vero) [µM],Activity (Toxoplasma gondii [8]) [%],zone of inhibition at 300 µg/disc (Candida [9]) [mm],zone of inhibition at 300 µg/disc (Saccharomyces cerevisiae) [mm],zone of inhibition at 300 µg/disc [10] [mm],zone of inhibition at 300 µg/disc (Candida [11]) [mm],other results
COc1cc(/C=N/N=C2\SC(CC(=O)O)C(=O)N2c2ccccc2)cc(OC)c1OC (stereo not drawn),10,15.63,< 7,0,14.33,55.57,< 7,25,1000,< 7,500,< 7,19,< 7,2000,7.2,< 7,< 7,< 7,15,zone of inhibition at 300 µg/disc [12]: < 7 mm; zone of inhibition at 300 µg/disc (Mycolicibacterium phlei): < 7 mm
O=C(O)CC1S/C(=N\N=C\c2ccccc2F)N(c2ccccc2)C1=O (stereo not drawn),7,0,< 7,0,16.14,70.79,< 7,25,2000,< 7,1000,< 7,15,16,2000,0,< 7,< 7,13,20,MFC (Candida [13]): 70 µg/mL; MIC (Candida [13]): 80 µg/mL; zone of inhibition at 300 µg/disc [12]: 14 mm; zone of inhibition at 300 µg/disc (Mycolicibacterium phlei): 7 mm
O=C(O)CC1S/C(=N\N=C\c2ccccc2)N(c2ccccc2)C1=O (stereo not drawn),8,14.6,< 7,0,48.5,69.7,< 7,20,4000,< 7,1000,< 7,15,12,5000,0,< 7,< 7,9,< 7,zone of inhibition at 300 µg/disc [12]: 14 mm; zone of inhibition at 300 µg/disc (Mycolicibacterium phlei): 7 mm
COc1ccc(/C=N/N=C2\SC(CC(=O)O)C(=O)N2c2ccccc2)c(OC)c1 (stereo not drawn),13,0,< 7,0,39.5,66.36,< 7,15,2000,< 7,500,< 7,< 7,< 7,5000,0,< 7,12,< 7,20,MFC (Candida [13]): 70 µg/mL; MIC (Candida [13]): 80 µg/mL; zone of inhibition at 300 µg/disc [12]: < 7 mm; zone of inhibition at 300 µg/disc (Mycolicibacterium phlei): < 7 mm
CN(C)c1ccc(/C=N/N=C2\SC(CC(=O)O)C(=O)N2c2ccccc2)cc1 (stereo not drawn),< 7,0,< 7,0,0,50.58,< 7,10,50,< 7,50,< 7,< 7,< 7,1000,0,< 7,< 7,< 7,16,zone of inhibition at 300 µg/disc [12]: < 7 mm; zone of inhibition at 300 µg/disc (Mycolicibacterium phlei): < 7 mm
O=C(O)CC1S/C(=N\N=C\c2cccc(Cl)c2)N(c2ccccc2)C1=O (stereo not drawn),< 7,33.5,< 7,0,34.8,53.74,< 7,16,3000,< 7,2000,< 7,< 7,12,10000,0,< 7,< 7,< 7,11,zone of inhibition at 300 µg/disc [12]: < 7 mm; zone of inhibition at 300 µg/disc (Mycolicibacterium phlei): < 7 mm
O=C(O)CC1S/C(=N\N=C\c2ccc(F)cc2)N(c2ccccc2)C1=O (stereo not drawn),8,0,< 7,0,10.2,21.7,< 7,15,50,< 7,50,< 7,14,16,2000,0,< 7,< 7,12,22,MFC (Candida [13]): 70 µg/mL; MIC (Candida [13]): 80 µg/mL; zone of inhibition at 300 µg/disc [12]: 14 mm; zone of inhibition at 300 µg/disc (Mycolicibacterium phlei): 7 mm
O=C(O)CC1S/C(=N\N=C\c2ccc(Cl)cc2)N(c2ccccc2)C1=O (stereo not drawn),8,0,< 7,0,35.3,68.15,< 7,21,1500,< 7,500,< 7,13,15,2000,0,< 7,< 7,15,20,MFC (Candida [13]): 140 µg/mL; MIC (Candida [13]): 150 µg/mL; zone of inhibition at 300 µg/disc [12]: 17 mm; zone of inhibition at 300 µg/disc (Mycolicibacterium phlei): 12 mm
COc1cccc(/C=N/N=C2\SC(CC(=O)O)C(=O)N2c2ccccc2)c1 (stereo not drawn),< 7,7.3,< 7,0,28.71,34.16,< 7,22,3000,14,100,< 7,9,11,5000,4.16,< 7,< 7,< 7,18,MFC (Candida [13]): 70 µg/mL; MIC (Candida [13]): 80 µg/mL; zone of inhibition at 300 µg/disc [12]: < 7 mm; zone of inhibition at 300 µg/disc (Mycolicibacterium phlei): < 7 mm

# Reference: ChEMBL document CHEMBL1140759, “Synthesis, anti-Toxoplasma gondii and antimicrobial activities of benzaldehyde 4-phenyl-3-thiosemicarbazones and 2-[(phenylmethylene)hydrazono]-4-oxo-3-phenyl-5-thiazolidineacetic acids” (Bioorg Med Chem, 2008)
